# Results: ChEMBL document CHEMBL4138085, “Design, synthesis and antimicrobial evaluation of novel benzimidazole-incorporated sulfonamide analogues” (Eur J Med Chem, 2017)
# Active and inactive are the calls of the source. No cut-off for these calls is given here.
# Tests used:
# Staphylococcus aureus [1] = test: Antibacterial activity against Staphylococcus aureus ATCC 25923 after 24 hrs by NCCLS two fold broth microdilution method; type: functional; details: ATCC 25923, 24 h
# Method in brief: (§1)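 Two-fold serial broth microdilution in 96-well plates following NCCLS. Compounds were dissolved in DMSO as stocks, then diluted in Mueller–Hinton broth to final concentrations of 0.5–512 µg/mL. Plates were inoculated and incubated at 37 °C for 24 h, with growth read visually and spectrophotometrically. MIC was taken as the lowest concentration giving complete growth inhibition. Run in triplicate, with a DMSO-plus-inoculum solvent control.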
# Staphylococcus aureus [2] = test: Antibacterial activity against methicillin-resistant Staphylococcus aureus N315 after 24 hrs by NCCLS two fold broth microdilution method; type: functional; details: N315, 24 h
# Method in brief: (§2)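 Two-fold serial broth microdilution per NCCLS. Chloromycin and norfloxacin as reference drugs; DMSO with inoculum, no drug, as solvent control. Incubation 37 °C for 24 h. Growth read visually and spectrophotometrically. MIC is the lowest concentration completely inhibiting growth; triplicate.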
# Bacillus subtilis [3] = test: Antibacterial activity against Bacillus subtilis ATCC 21216 after 24 hrs by NCCLS two fold broth microdilution method; type: functional; details: ATCC 21216, 24 h; method in brief: as §1
# Micrococcus luteus = test: Antibacterial activity against Micrococcus luteus ATCC 4698 after 24 hrs by NCCLS two fold broth microdilution method; type: functional; details: NCTC 2665, 24 h; method in brief: as §1
# Bacillus = test: Antibacterial activity against Bacillus proteus ATCC 13315 after 24 hrs by NCCLS two fold broth microdilution method; type: functional; details: ATCC 13315, 24 h; method in brief: as §1
# Escherichia coli = test: Antibacterial activity against Escherichia coli ATCC 8099 after 24 hrs by NCCLS two fold broth microdilution method; type: functional; details: ATCC 8099, 24 h
# Method in brief: as §1, with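 “NCCLS.” for “NCCLS. Compounds were dissolved in DMSO as stocks, then diluted in Mueller–Hinton broth to final concentrations of 0.5–512 µg/mL.”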
# Pseudomonas aeruginosa [4] = test: Antibacterial activity against Pseudomonas aeruginosa ATCC 27853 after 24 hrs by NCCLS two fold broth microdilution method; type: functional; details: ATCC 27853, 24 h
# Method in brief: as §1, with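 “NCCLS.” for “NCCLS. Compounds were dissolved in DMSO as stocks, then diluted in Mueller–Hinton broth to final concentrations of 0.5–512 µg/mL.”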
# Salmonella typhi [5] = test: Antibacterial activity against Bacillus typhi after 24 hrs by NCCLS two fold broth microdilution method; type: functional, Salmonella enterica subsp. enterica serovar Typhi; details: Salmonella enterica
# Method in brief: as §2, with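 “NCCLS. DMSO stocks diluted in Mueller–Hinton broth to 512, 256, 128, 64, 32, 16, 8, 4, 2, 1, 0.5 µg/mL.” for “NCCLS.”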
# Staphylococcus aureus [6] = test: Potency index, ratio of Chloromycin MIC to compound MIC for Staphylococcus aureus ATCC 25923; type: functional
# Staphylococcus aureus [7] = test: Potency index, ratio of norfloxacin MIC to compound MIC for Staphylococcus aureus ATCC 25923; type: functional
# Bacillus subtilis [8] = test: Potency index, ratio of Chloromycin MIC to compound MIC for Bacillus subtilis ATCC 21216; type: functional
# Pseudomonas aeruginosa [9] = test: Potency index, ratio of Chloromycin MIC to compound MIC for Pseudomonas aeruginosa ATCC 27853; type: functional
# Candida albicans = test: Antifungal activity against Candida albicans ATCC 76615 after 24 hrs by NCCLS two fold broth microdilution method; type: functional; details: ATCC 76615, 24 h
# Method in brief: (§3)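 Two-fold serial microdilution following NCCLS. A spore suspension in sterile distilled water was prepared from one-day-old cultures grown on Sabouraud agar and adjusted to a final 1–5 × 10^3 spores/mL. DMSO stocks were diluted in RPMI 1640 to eleven concentrations (0.5–512 µg/mL), inoculated and held at 35 °C for 24 h. Growth was read visually and spectrophotometrically, MIC was the lowest concentration with complete inhibition, and runs were in triplicate.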
# Pichia norvegensis = test: Antifungal activity against Candida mycoderma after 24 hrs by NCCLS two fold broth microdilution method; type: functional
# Cyberlindnera jadinii = test: Antifungal activity against Candida utilis after 24 hrs by NCCLS two fold broth microdilution method; type: functional; details: Williopsis jadinii; method in brief: as §3
# Saccharomyces cerevisiae = test: Antifungal activity against Saccharomyces cerevisiae after 24 hrs by NCCLS two fold broth microdilution method; type: functional; method in brief: as §3
# Aspergillus flavus [10] = test: Antifungal activity against Aspergillus flavus after 24 hrs by NCCLS two fold broth microdilution method; type: functional; method in brief: as §3
# Calf thymus DNA [11] = test: Binding affinity to calf thymus DNA assessed as increase in maximum absorption by UV-vis absorption spectra analysis; type: nucleic-acid assay; details: Bos taurus
# Method in brief: (§4)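 Calf thymus DNA was held at a fixed concentration and titrated with increasing amounts of compound. UV-vis absorption spectra were recorded, following the DNA absorption maximum at 260 nm.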
# Calf thymus DNA [12] = test: Binding affinity to calf thymus DNA assessed as hypochromic effect up to 1.6 10^-5 mol/L by UV-vis absorption spectra analysis; type: nucleic-acid assay; details: Bos taurus; method in brief: as §4
# Calf thymus DNA [13] = test: Binding affinity to calf thymus DNA assessed as hyperchromic effect up to 1.6 10^-5 mol/L by UV-vis absorption spectra analysis; type: nucleic-acid assay; details: Bos taurus; method in brief: as §4
# Calf thymus DNA [14] = test: Binding affinity to calf thymus DNA by UV-vis absorption spectra analysis; type: nucleic-acid assay; details: Bos taurus; method in brief: as §4
# Calf thymus DNA [15] = test: Inhibition of neutral red binding to calf thymus DNA up to 0.48 10^-5 mol/L by UV-vis absorption spectra analysis; type: nucleic-acid assay; details: Bos taurus
# Albumin [16] = biological target: T1, Albumin (Homo sapiens, UniProt P02768); test: Binding affinity to human serum albumin up to 1.6 10^-5 mol/L by UV-vis absorption spectra analysis; type: ADME; details: isolated protein
# T1 sequence (P02768 whole entry): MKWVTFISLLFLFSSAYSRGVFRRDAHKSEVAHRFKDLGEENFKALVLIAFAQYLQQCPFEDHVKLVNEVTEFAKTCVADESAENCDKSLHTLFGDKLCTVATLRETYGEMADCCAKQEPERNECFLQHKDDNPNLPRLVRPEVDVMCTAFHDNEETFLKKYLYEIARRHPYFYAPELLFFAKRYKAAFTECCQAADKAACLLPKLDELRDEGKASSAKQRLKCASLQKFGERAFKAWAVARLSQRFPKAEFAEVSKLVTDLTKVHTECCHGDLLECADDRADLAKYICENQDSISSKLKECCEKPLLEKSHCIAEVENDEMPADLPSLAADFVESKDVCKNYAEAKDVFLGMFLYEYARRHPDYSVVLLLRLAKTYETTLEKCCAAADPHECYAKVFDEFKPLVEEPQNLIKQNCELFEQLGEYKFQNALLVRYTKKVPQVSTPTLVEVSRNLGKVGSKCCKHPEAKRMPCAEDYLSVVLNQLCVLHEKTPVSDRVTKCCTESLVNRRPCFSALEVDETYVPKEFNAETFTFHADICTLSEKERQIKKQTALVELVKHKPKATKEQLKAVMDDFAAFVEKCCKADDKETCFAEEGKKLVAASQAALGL
# Albumin [17] = biological target: T1, Albumin; test: Binding affinity to human serum albumin by fluorescence spectroscopic analysis; type: ADME; details: isolated protein
# Albumin [18] = biological target: T1, Albumin; test: Binding affinity to human serum albumin assessed as Stern-Volmer quenching constant at 273 K by fluorescence spectroscopic analysis; type: ADME; details: isolated protein
# Method in brief: (§5)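 Intrinsic fluorescence of HSA (single Trp-214, emission peak 348 nm) was recorded with increasing compound concentration at several temperatures. Quenching data were fitted to the Stern-Volmer equation F0/F = 1 + KSV[Q] = 1 + Kqτ0[Q] to give KSV, and Kq was derived via τ0.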
# Albumin [19] = biological target: T1, Albumin; test: Binding affinity to human serum albumin assessed as quenching constant at 273 K by fluorescence spectroscopic analysis; type: ADME; details: isolated protein; method in brief: as §5
# Albumin [20] = biological target: T1, Albumin; test: Binding affinity to human serum albumin at 273 K by modified Stern-Volmer method; type: ADME; details: isolated protein
# Albumin [21] = biological target: T1, Albumin; test: Binding affinity to human serum albumin at 273 K by scatchard plot analysis; type: ADME; details: isolated protein
# Albumin [22] = biological target: T1, Albumin; test: Binding affinity to human serum albumin assessed as change in enthalpy at 273 K by van't Hoff plot analysis; type: ADME; details: isolated protein
# Albumin [23] = biological target: T1, Albumin; test: Binding affinity to human serum albumin assessed as Gibbs free energy change at 273 K by van't Hoff plot analysis; type: ADME; details: isolated protein
# Albumin [24] = biological target: T1, Albumin; test: Binding affinity to human serum albumin assessed as change in entropy at 273 K by van't Hoff plot analysis; type: ADME; details: isolated protein
# Albumin [25] = biological target: T1, Albumin; test: Binding affinity to human serum albumin assessed as Stern-Volmer quenching constant at 293 K by fluorescence spectroscopic analysis; type: ADME; details: isolated protein; method in brief: as §5
# Albumin [26] = biological target: T1, Albumin; test: Binding affinity to human serum albumin assessed as Stern-Volmer quenching constant at 313 K by fluorescence spectroscopic analysis; type: ADME; details: isolated protein; method in brief: as §5
# Albumin [27] = biological target: T1, Albumin; test: Binding affinity to human serum albumin assessed as quenching constant at 293 K by fluorescence spectroscopic analysis; type: ADME; details: isolated protein; method in brief: as §5
# Albumin [28] = biological target: T1, Albumin; test: Binding affinity to human serum albumin assessed as quenching constant at 313 K by fluorescence spectroscopic analysis; type: ADME; details: isolated protein; method in brief: as §5
# Albumin [29] = biological target: T1, Albumin; test: Binding affinity to human serum albumin at 293 K by modified Stern-Volmer method; type: ADME; details: isolated protein
# Albumin [30] = biological target: T1, Albumin; test: Binding affinity to human serum albumin at 313 K by modified Stern-Volmer method; type: ADME; details: isolated protein
# Albumin [31] = biological target: T1, Albumin; test: Binding affinity to human serum albumin at 293 K by scatchard plot analysis; type: ADME; details: isolated protein
# Albumin [32] = biological target: T1, Albumin; test: Binding affinity to human serum albumin at 313 K by scatchard plot analysis; type: ADME; details: isolated protein
# Albumin [33] = biological target: T1, Albumin; test: Binding affinity to human serum albumin assessed as Gibbs free energy change at 293 K by van't Hoff plot analysis; type: ADME; details: isolated protein
# Albumin [34] = biological target: T1, Albumin; test: Binding affinity to human serum albumin assessed as Gibbs free energy change at 313 K by van't Hoff plot analysis; type: ADME; details: isolated protein
# Aspergillus flavus [35] = test: Potency index, ratio of Fluconazole MIC to compound MIC for Aspergillus flavus; type: functional
# Salmonella typhi [36] = test: Potency index, ratio of Chloromycin MIC to compound MIC for Bacillus typhi; type: functional, Salmonella enterica subsp. enterica serovar Typhi
structure (smiles),measurement,setting,value
CC(=O)Nc1ccc(S(=O)(=O)Cc2nc3ccccc3n2Cc2ccc(F)cc2)cc1,MIC,Staphylococcus aureus [1],4 µg/mL
same,MIC,Staphylococcus aureus [2],16 µg/mL
same,MIC,Bacillus subtilis [3],16 µg/mL
same,MIC,Micrococcus luteus,64 µg/mL
same,MIC,Bacillus,32 µg/mL
same,MIC,Escherichia coli,32 µg/mL
same,MIC,Pseudomonas aeruginosa [4],256 µg/mL
same,MIC,Salmonella typhi [5],16 µg/mL
same,Ratio,Staphylococcus aureus [6],2
same,Ratio,Staphylococcus aureus [7],2
same,Ratio,Bacillus subtilis [8],2
same,Ratio,Pseudomonas aeruginosa [9],4
same,MIC,Candida albicans,64 µg/mL
same,MIC,Pichia norvegensis,64 µg/mL
same,MIC,Cyberlindnera jadinii,16 µg/mL
same,MIC,Saccharomyces cerevisiae,64 µg/mL
same,MIC,Aspergillus flavus [10],64 µg/mL
same,Activity,Calf thymus DNA [11],Dose-dependent effect
same,Activity,Calf thymus DNA [12],inactive
same,Activity,Calf thymus DNA [13],Active
same,K,Calf thymus DNA [14],1.26 ×10⁴ L/mol
same,inhibition,Calf thymus DNA [15],Active
same,Activity,Albumin [16],Active
same,Activity,Albumin [17],Dose-dependent effect
same,KSV,Albumin [18],3.26 ×10⁴ L/mol
same,Kq,Albumin [19],5.09 ×10¹² L/mol/s
same,Ka,Albumin [20],54300 M⁻¹
same,Kb,Albumin [21],78600 M⁻¹
same,deltaH,Albumin [22],-1.757 kJ/mol
same,deltaG,Albumin [23],-24.31 kJ/mol
same,deltaS,Albumin [24],82.61 J/mol/K
same,KSV,Albumin [25],2.2 ×10⁴ L/mol
same,KSV,Albumin [26],1.83 ×10⁴ L/mol
same,Kq,Albumin [27],3.44 ×10¹² L/mol/s
same,Kq,Albumin [28],2.86 ×10¹² L/mol/s
same,Ka,Albumin [29],36900 M⁻¹
same,Ka,Albumin [30],35800 M⁻¹
same,Kb,Albumin [31],58400 M⁻¹
same,Kb,Albumin [32],41600 M⁻¹
same,deltaG,Albumin [33],-25.542 kJ/mol
same,deltaG,Albumin [34],-26.774 kJ/mol
CC(=O)Nc1ccc(S(=O)(=O)Cc2nc3ccccc3n2Cc2ccc(Cl)cc2Cl)cc1,MIC,Staphylococcus aureus [1],64 µg/mL
same,MIC,Staphylococcus aureus [2],128 µg/mL
same,MIC,Bacillus subtilis [3],16 µg/mL
same,MIC,Micrococcus luteus,128 µg/mL
same,MIC,Bacillus,32 µg/mL
same,MIC,Escherichia coli,8 µg/mL
same,MIC,Pseudomonas aeruginosa [4],16 µg/mL
same,MIC,Salmonella typhi [5],4 µg/mL
same,MIC,Candida albicans,512 µg/mL
same,MIC,Pichia norvegensis,512 µg/mL
same,MIC,Cyberlindnera jadinii,128 µg/mL
same,MIC,Saccharomyces cerevisiae,128 µg/mL
same,MIC,Aspergillus flavus [10],32 µg/mL
same,Ratio,Aspergillus flavus [35],16
same,Activity,Calf thymus DNA [11],Dose-dependent effect
same,Activity,Calf thymus DNA [12],inactive
same,Activity,Calf thymus DNA [13],Active
same,K,Calf thymus DNA [14],1.52 ×10⁴ L/mol
same,inhibition,Calf thymus DNA [15],Active
same,Activity,Albumin [16],Active
same,Activity,Albumin [17],Dose-dependent effect
same,KSV,Albumin [18],5.25 ×10⁴ L/mol
same,Kq,Albumin [19],8.2 ×10¹² L/mol/s
same,Ka,Albumin [20],11100 M⁻¹
same,Kb,Albumin [21],65600 M⁻¹
same,deltaH,Albumin [22],-0.82 kJ/mol
same,deltaG,Albumin [23],-21.139 kJ/mol
same,deltaS,Albumin [24],74.429 J/mol/K
same,Ratio,Salmonella typhi [36],8
same,KSV,Albumin [25],4.08 ×10⁴ L/mol
same,KSV,Albumin [26],3.02 ×10⁴ L/mol
same,Kq,Albumin [27],6.38 ×10¹² L/mol/s
same,Kq,Albumin [28],4.72 ×10¹² L/mol/s
same,Ka,Albumin [29],10800 M⁻¹
same,Ka,Albumin [30],10600 M⁻¹
same,Kb,Albumin [31],59300 M⁻¹
same,Kb,Albumin [32],42100 M⁻¹
same,deltaG,Albumin [33],-22.042 kJ/mol
same,deltaG,Albumin [34],-24.116 kJ/mol
